Reference: ChEMBL document CHEMBL4725404, “Design, synthesis and biological evaluation of 4-aryl-5-aminoalkyl-thiazole-2-amines derivatives as ROCK II inhibitors” (Bioorg Med Chem, 2020)

Tests used:
[1] = target: T1, Rho-associated protein kinase 2 (Homo sapiens, UniProt O75116); assay: Inhibition of ROCK2 (unknown origin) using C-terminus recombinant MBS (654-880 residues) as substrate at 10 uM incubated for 30 mins in presence of ATP by ELISA relative to control
In short: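 ROCK II activity ELISA kit; compounds screened at 10 µM for percent inhibition. Kinase reaction incubated at 30 °C for 30 min, then washed. Horseradish peroxidase-conjugated anti-AF20 antibody added for 30 min at room temperature. TMB substrate developed and absorbance read at 450 nm. Inhibition rate derived from OD450.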
Target sequence in this assay (O75116 whole entry, looked up, the tested form may be a part): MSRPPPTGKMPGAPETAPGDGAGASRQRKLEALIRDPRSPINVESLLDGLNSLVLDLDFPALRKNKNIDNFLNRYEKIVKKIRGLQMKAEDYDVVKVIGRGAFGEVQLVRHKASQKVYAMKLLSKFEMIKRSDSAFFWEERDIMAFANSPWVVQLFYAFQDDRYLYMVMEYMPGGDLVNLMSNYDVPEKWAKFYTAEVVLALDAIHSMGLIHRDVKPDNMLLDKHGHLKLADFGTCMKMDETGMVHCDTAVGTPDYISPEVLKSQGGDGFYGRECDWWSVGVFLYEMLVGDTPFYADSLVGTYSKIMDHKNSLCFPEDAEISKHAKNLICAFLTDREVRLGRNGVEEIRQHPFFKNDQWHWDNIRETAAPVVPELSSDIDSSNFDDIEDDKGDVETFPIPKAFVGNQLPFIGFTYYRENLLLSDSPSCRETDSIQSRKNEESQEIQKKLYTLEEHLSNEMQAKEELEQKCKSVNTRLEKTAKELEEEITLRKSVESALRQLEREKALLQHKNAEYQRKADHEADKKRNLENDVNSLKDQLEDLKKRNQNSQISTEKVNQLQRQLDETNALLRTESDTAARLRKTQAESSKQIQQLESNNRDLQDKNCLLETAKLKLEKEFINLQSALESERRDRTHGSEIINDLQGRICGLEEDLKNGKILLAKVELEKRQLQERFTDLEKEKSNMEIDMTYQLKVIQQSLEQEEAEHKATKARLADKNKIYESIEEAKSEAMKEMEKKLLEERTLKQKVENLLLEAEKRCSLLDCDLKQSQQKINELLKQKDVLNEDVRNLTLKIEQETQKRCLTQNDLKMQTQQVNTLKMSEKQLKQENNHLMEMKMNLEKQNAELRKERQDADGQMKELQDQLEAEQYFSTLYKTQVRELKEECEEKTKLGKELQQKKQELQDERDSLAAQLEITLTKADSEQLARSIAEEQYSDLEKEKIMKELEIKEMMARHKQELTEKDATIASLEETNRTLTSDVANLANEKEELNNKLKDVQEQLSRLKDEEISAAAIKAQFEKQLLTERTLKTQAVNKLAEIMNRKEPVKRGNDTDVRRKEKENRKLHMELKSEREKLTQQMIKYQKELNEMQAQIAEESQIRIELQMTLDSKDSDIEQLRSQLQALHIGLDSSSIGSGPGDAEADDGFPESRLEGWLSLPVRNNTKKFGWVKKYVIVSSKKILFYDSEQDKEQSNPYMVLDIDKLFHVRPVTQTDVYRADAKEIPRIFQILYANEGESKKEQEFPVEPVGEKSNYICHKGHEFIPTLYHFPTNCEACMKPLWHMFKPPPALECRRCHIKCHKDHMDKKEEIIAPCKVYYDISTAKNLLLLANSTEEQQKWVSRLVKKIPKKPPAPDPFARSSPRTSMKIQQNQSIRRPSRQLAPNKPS

[2] = target: T1, Rho-associated protein kinase 2; assay: Inhibition of ROCK2 (unknown origin) using C-terminus recombinant MBS (654-880 residues) as substrate incubated for 30 mins in presence of ATP by ELISA
In short: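 Compounds with significant single-point inhibition were run in full concentration–response in the ROCK II ELISA kit. Kinase step at 30 °C for 30 min, then wash. Anti-AF20 HRP antibody applied for 30 min at room temperature, followed by TMB colour development read at OD 450 nm. IC50 calculated by nonlinear regression of inhibition rates.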
Target sequence in this assay (O75116 whole entry, the tested form may be a part): as the sequence (O75116 whole entry, looked up, the tested form may be a part) above

SMILES	inhibition [1]	IC50 [2]
CC(C)N(C)c1sc(NC(=O)c2ccncc2)nc1-c1ccncc1	32.1%	
CC(C)N(C)Cc1sc(NC(=O)c2cccnc2)nc1-c1cccnc1	38.1%	
O=C(Nc1nc(-c2ccncc2)c(N2CCOCC2)s1)C1COc2ccccc2O1 (stereo not drawn)	76.3%	130 nM
O=C(Nc1nc(-c2ccncc2)cs1)C1COc2ccccc2O1 (stereo not drawn)	91.3%	
CN1CCN(c2sc(NC(=O)c3ccncc3)nc2-c2ccncc2)CC1	34.3%	
CN(C)Cc1sc(NC(=O)C2COc3ccccc3O2)nc1-c1cccnc1 (stereo not drawn)	58.1%	4960 nM
CN(C)CCc1sc(NC(=O)c2ccncc2)nc1-c1ccncc1	48.8%	
CN(C)C(=O)Cc1sc(NC(=O)C2COc3ccccc3O2)nc1-c1ccncc1 (stereo not drawn)	56.9%	8830 nM
CN(C)CCc1sc(NC(=O)C2COc3ccccc3O2)nc1-c1ccncc1 (stereo not drawn)	78.5%	90 nM
CN(C)Cc1sc(NC(=O)c2cccnc2)nc1-c1cccnc1	33.9%	
O=C(Nc1nc(-c2cccnc2)c(CN2CCCC2)s1)C1COc2ccccc2O1 (stereo not drawn)	61.3%	
CN(C)C(=O)Cc1sc(NC(=O)c2ccncc2)nc1-c1ccncc1	38.1%	

The next lines start with the values.

inhibition [1]	IC50 [2]	SMILES
87.4%		O=C(Nc1nc(-c2ccncc2)c(CN2CCOCC2)s1)C1COc2ccccc2O1 (stereo not drawn)
28.5%		O=C(Nc1nc(-c2cccnc2)c(CN2CCCCC2)s1)c1cccnc1
52.2%		O=C(Nc1nc(-c2ccncc2)c(CN2CCOCC2)s1)c1cccnc1
47.6%		O=C(Nc1nc(-c2ccncc2)c(CN2CCCC2)s1)c1ccncc1
58.1%		O=C(Nc1nc(-c2ccncc2)c(CN2CCOCC2)s1)c1ccncc1
35.3%		CN(C)Cc1sc(NC(=O)c2ccncc2)nc1-c1cccnc1
32.1%		CN1CCN(Cc2sc(NC(=O)c3cccnc3)nc2-c2cccnc2)CC1
51.1%		O=C(Nc1nc(-c2cccnc2)c(CN2CCOCC2)s1)c1ccncc1
48.2%		O=C(Nc1nc(-c2ccncc2)c(CN2CCCCC2)s1)c1ccncc1
63.8%	1730 nM	O=C(Nc1nc(-c2cccnc2)c(CN2CCOCC2)s1)C1COc2ccccc2O1 (stereo not drawn)
41.1%		O=C(Nc1nc(-c2cccnc2)c(CN2CCOCC2)s1)c1cccnc1
